Published values from different studies.
Compare with care: the assays were run in different laboratories.
Organism: Staphylococcus aureus
Effect on: microbial growth

| Structure (SMILES) | test | system | setting | MIC |
| --- | --- | --- | --- | --- |
| C[C@@H](O)[C@H]1C(=O)N2C(C(=O)O)=C(S[C@H]3C[C@@H](C(=O)N4CC[C@H](NC(=O)CNC(=N)N)C4)N(C)C3)[C@H](C)[C@H]12 | – | MRSA | – | 8 µg/mL |
| CN[C@H](CC(C)C)C(=O)N[C@H]1C(=O)N[C@@H](CC(N)=O)C(=O)N[C@H]2C(=O)N[C@H]3C(=O)N[C@H](C(=O)N[C@H](C(=O)O)c4cc(O)cc(O)c4-c4cc3ccc4O)[C@H](O)c3ccc(c(Cl)c3)Oc3cc2cc(c3O[C@@H]2O[C@H](CO)[C@@H](O)[C@H](O)[C@H]2O[C@H]2C[C@](C)(N)[C@H](O)[C@H](C)O2)Oc2ccc(cc2Cl)[C@H]1O | broth dilution | 16339 | – | 1 µg/mL |
| CC(C)Oc1c(NC(=O)c2ccc(NC(=O)[C@H](CC(N)=O)NC(=O)c3ccc(NC(=O)c4ccc([N+](=O)[O-])c5cccnc45)cc3)cc2)ccc(C(=O)Nc2ccc(C(=O)O)cc2)c1O | – | ATCC29213 | – | > 64 µg/mL |
| CCn1cc(C(=O)O)c(=O)c2cc(F)c(N3CCNCC3)cc21 | broth dilution | ATCC6538 | – | 2 µM |
| COc1c(C)c(OC)c(C(=O)/C=C/c2ccccc2)c(OC)c1C | broth dilution | ATCC25923 | – | 5000 µg/mL |
| CCOc1cc(-c2nc3ccccc3[nH]2)ccc1O | broth dilution | ATCC29213 MSSA | – | 128 µg/mL |
| O=C(O)CN1C(=O)/C(=C/c2ccc(-c3ccc(N(c4ccccc4)c4ccccc4)cc3)c3ccccc23)SC1=S | broth dilution | ATCC25923 | – | 1000 µg/mL |
| CCS(=O)(=O)Nc1ccc2c(c1)/C(=C(/Nc1ccc(CN3CCCCC3)cc1)c1ccccc1)C(=O)N2 | – | NCTC8325 | – | > 30 µM |
| CC(C)Oc1c(NC(=O)c2ccc(NC(=O)[C@H](CC(N)=O)NC(=O)c3ccc(NC(=O)c4ccc(C#N)cc4)cc3)cc2)ccc(C(=O)Nc2cc(C(=O)O)n(C)c2)c1O | – | ATCC29213 | – | 64 µg/mL |
| Clc1ccc(-c2nc3ccccc3n2Cc2ccccc2)cc1Cl | broth dilution | ATCC29213 MSSA | – | 8 µg/mL |
| O=C1NC(=S)S/C1=C\c1ccc(-c2ccc(N(c3ccccc3)c3ccccc3)cc2)c2ccccc12 | broth dilution | ATCC25923 | – | 500 µg/mL |
| CO[C@H]1C[C@@H]2CC[C@@H](C)[C@@](O)(O2)C(=O)C(=O)N2CCCC[C@H]2C(=O)O[C@H]([C@H](C)C[C@@H]2CC[C@@H](OCCO)[C@H](OC)C2)CC(=O)[C@H](C)/C=C(\C)[C@@H](O)[C@@H](OC)C(=O)[C@H](C)C[C@H](C)/C=C/C=C/C=C/1C | – | NCTC8325 | – | > 30 µM |
| COC(=O)/C(C#N)=C1\Nc2ccccc2O1 | – | – | – | > 128 µg/mL |
| c1ccc2c(-c3cnn4cc(-c5ccc(N6CCNCC6)cc5)cnc34)ccnc2c1 | – | NCTC8325 | – | > 30 µM |
| CC1=NN(CNC(=O)c2ccccc2)C(=O)C1=NNn1c(-c2ccccc2)nc2ccccc2c1=O | broth dilution | – | 24 h | 51.9 µM |
| O=C(Nc1cccc(Cl)c1)Nc1ncc(CCNc2ncnc3ccsc23)s1 | – | NCTC8325 | – | > 30 µM |
| C[n+]1c(/C=C/c2c[nH]c3ccccc23)cc(/C=C2\Sc3ccccc3N2CCCN2CCOCC2)c2ccccc21.[I-] | broth dilution | ATCCBAA44 | – | 8 µg/mL |
| Cc1cc(Nc2nc(N[C@@H](C)c3ccc(F)cc3)c(C#N)cc2F)n[nH]1 | – | NCTC8325 | – | 30 µM |
| CO[C@H]1/C=C/O[C@@]2(C)Oc3c(C)c(O)c4c(O)c(c(/C=N/N5CCN(C)CC5)c(O)c4c3C2=O)NC(=O)/C(C)=C\C=C\[C@H](C)[C@H](O)[C@@H](C)[C@@H](O)[C@@H](C)[C@H](OC(C)=O)[C@@H]1C | broth dilution | ATCC29213 | 24 h | 0.0078 µg/mL |
| NC(=O)c1c(NC(=O)C2CC2)sc2c1CCCC2 | – | NCTC8325 | – | > 30 µM |
| COc1cccc(-c2nc3ccc(C)cc3[nH]2)c1 | broth dilution | ATCC29213 MSSA | – | 128 µg/mL |
